Source: ChEMBL document CHEMBL1759986, “Selective α-glucosidase substrates and inhibitors containing short aromatic peptidyl moieties” (Bioorg Med Chem Lett, 2011)
Each block holds one molecule with its values, some of them ahead of it. Active and inactive are the calls of the source. No cut-off for these calls is given here.

Tests used:
[1] = test system: Salivary alpha-amylase (Homo sapiens); assay: Inhibition of human salivary alpha-amylase assessed as formation of p-nitrophenol
[2] = target: T1, Pancreatic alpha-amylase (Sus scrofa) (UniProt P00690); assay: Inhibition of pig alpha-amylase assessed as formation of p-nitrophenol
T1 sequence (whole entry): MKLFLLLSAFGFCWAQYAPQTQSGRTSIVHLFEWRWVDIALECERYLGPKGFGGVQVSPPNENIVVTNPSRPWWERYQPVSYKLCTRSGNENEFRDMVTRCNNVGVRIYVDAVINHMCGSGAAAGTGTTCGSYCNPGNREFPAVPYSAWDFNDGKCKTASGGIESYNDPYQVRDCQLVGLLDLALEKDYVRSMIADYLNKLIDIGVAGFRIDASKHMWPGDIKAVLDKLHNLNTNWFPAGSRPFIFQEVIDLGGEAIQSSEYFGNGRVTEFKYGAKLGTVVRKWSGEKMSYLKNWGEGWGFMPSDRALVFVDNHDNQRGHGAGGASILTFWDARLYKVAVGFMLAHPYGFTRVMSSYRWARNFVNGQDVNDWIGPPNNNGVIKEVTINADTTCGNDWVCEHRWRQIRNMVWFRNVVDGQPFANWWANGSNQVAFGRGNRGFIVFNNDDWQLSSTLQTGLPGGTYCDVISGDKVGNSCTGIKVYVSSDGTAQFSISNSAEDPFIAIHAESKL
Method in brief: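 Screening used each α-amylase with an equimolar mixture of the peptidyl substrate and p-nitrophenyl-α-D-pentaoside. The read-out was the rate of p-nitrophenol formation compared with the chromogenic substrate alone. Each data point was triplicated and averaged.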

[3] = target: T2, Alpha-glucosidase (Geobacillus stearothermophilus, UniProt P94451); assay: Competitive inhibition of Bacillus stearothermophilus alpha-glucosidase assessed as production of chromogenic p-Nitrphenol measured after 3 mins by HPLC and Michaelis-Menten equation
T2 sequence (P94451 whole entry): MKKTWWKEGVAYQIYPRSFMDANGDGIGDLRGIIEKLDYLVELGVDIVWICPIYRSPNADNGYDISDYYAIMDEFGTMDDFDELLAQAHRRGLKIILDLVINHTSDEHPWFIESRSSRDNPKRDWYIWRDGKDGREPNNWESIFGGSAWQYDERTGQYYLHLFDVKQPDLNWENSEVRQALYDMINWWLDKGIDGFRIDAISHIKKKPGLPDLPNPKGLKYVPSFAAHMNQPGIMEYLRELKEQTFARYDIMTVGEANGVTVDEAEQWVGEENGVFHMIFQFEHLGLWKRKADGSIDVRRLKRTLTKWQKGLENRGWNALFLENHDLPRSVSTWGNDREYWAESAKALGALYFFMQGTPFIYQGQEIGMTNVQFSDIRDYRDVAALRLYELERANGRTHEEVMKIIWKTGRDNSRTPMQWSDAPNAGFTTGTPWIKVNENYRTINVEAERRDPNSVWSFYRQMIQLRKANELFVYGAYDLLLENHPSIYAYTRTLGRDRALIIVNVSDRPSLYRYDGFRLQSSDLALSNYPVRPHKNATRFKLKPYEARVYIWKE
Method in brief: (§1)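 The chromogenic substrate was p-nitrophenyl-α-D-glucopyranoside, with p-nitrophenol formation monitored. Ki was calculated from a Dixon plot. Each measurement was triplicated and averaged.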

[4] = Competitive inhibition of rice alpha-glucosidase assessed as production of chromogenic p-Nitrphenol measured after 3 mins by HPLC and Michaelis-Menten equation; design: species or system Oryza sativa
Method in brief: as §1

[5] = substrate: O=[N+]([O-])c1ccc(O[C@H]2O[C@H](CO)[C@@H](O)[C@H](O)[C@H]2O)cc1; assay: Ratio of Kcat to Km for Bacillus stearothermophilus alpha-glucosidase assessed as production of chromogenic p-Nitrphenol; conditions: Geobacillus stearothermophilus
Method in brief: (§2)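 Alpha-glucosidase from Bacillus stearothermophillus was incubated with the substrate. Km was obtained by Michaelis–Menten kinetics. Vmax, kcat and kcat/Km were reported alongside Km. Each value was measured in triplicate and averaged.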

[6] = substrate: CC(=O)Nc1ccc(O[C@H]2O[C@H](CO)[C@@H](O)[C@H](O)[C@H]2O)cc1; assay: Activity at Bacillus stearothermophilus alpha-glucosidase assessed as production of chromogenic p-acetaminophenyl measured after 3 mins by HPLC Michaelis-Menten equation; conditions: Geobacillus stearothermophilus
Method in brief: as §2

[7] = substrate: O=[N+]([O-])c1ccc(O[C@H]2O[C@H](CO)[C@@H](O)[C@H](O)[C@H]2O)cc1; assay: Activity at Bacillus stearothermophilus alpha-glucosidase assessed as production of chromogenic p-Nitrphenol measured after 3 mins by HPLC and Michaelis-Menten equation; conditions: Geobacillus stearothermophilus
Method in brief: as §2

[8] = substrate: NC(=O)[C@H](Cc1ccc(O)cc1)NC(=O)[C@H](Cc1c[nH]c2ccccc12)NC(=O)CCC(=O)Nc1ccc(O[C@H]2O[C@H](CO)[C@@H](O)[C@H](O)[C@H]2O)cc1; assay: Activity at Bacillus stearothermophilus alpha-glucosidase assessed as production of chromogenic Sp-WY measured after 3 mins by HPLC Michaelis-Menten equation; conditions: Geobacillus stearothermophilus
Method in brief: as §2

[9] = substrate: NC(=O)[C@H](Cc1ccc(O)cc1)NC(=O)[C@H](Cc1c[nH]c2ccccc12)NC(=O)CCC(=O)Nc1ccc(O[C@H]2O[C@H](CO)[C@@H](O)[C@H](O)[C@H]2O)cc1; assay: Ratio of Kcat to Km for Bacillus stearothermophilus alpha-glucosidase assessed as production of chromogenic Sp-WY; conditions: Geobacillus stearothermophilus
Method in brief: as §2

[10] = substrate: CC(=O)Nc1ccc(O[C@H]2O[C@H](CO)[C@@H](O)[C@H](O)[C@H]2O)cc1; assay: Ratio of Kcat to Km for Bacillus stearothermophilus alpha-glucosidase assessed as production of chromogenic p-acetaminophenyl; conditions: Geobacillus stearothermophilus
Method in brief: as §2

inhibition [1]: inactive | inhibition [2]: inactive
Molecule: NC(=O)[C@H](Cc1ccc(O)cc1)NC(=O)[C@H](Cc1ccc(O)cc1)NC(=O)CCC(=O)Nc1ccc(O[C@H]2O[C@H](CO)[C@@H](O[C@H]3O[C@H](CO)[C@@H](O[C@H]4O[C@H](CO)[C@@H](O[C@H]5O[C@H](CO)[C@@H](O[C@H]6O[C@H](CO)[C@@H](O)[C@H](O)[C@H]6O)[C@H](O)[C@H]5O)[C@H](O)[C@H]4O)[C@H](O)[C@H]3O)[C@H](O)[C@H]2O)cc1

inhibition [1]: inactive | inhibition [2]: inactive
Molecule: NC(=O)[C@H](Cc1ccccc1)NC(=O)[C@H](Cc1ccc(O)cc1)NC(=O)CCC(=O)Nc1ccc(O[C@H]2O[C@H](CO)[C@@H](O[C@H]3O[C@H](CO)[C@@H](O[C@H]4O[C@H](CO)[C@@H](O[C@H]5O[C@H](CO)[C@@H](O[C@H]6O[C@H](CO)[C@@H](O)[C@H](O)[C@H]6O)[C@H](O)[C@H]5O)[C@H](O)[C@H]4O)[C@H](O)[C@H]3O)[C@H](O)[C@H]2O)cc1

inhibition [1]: inactive | inhibition [2]: inactive
Molecule: NC(=O)[C@H](Cc1c[nH]c2ccccc12)NC(=O)[C@H](Cc1c[nH]c2ccccc12)NC(=O)CCC(=O)Nc1ccc(O[C@H]2O[C@H](CO)[C@@H](O[C@H]3O[C@H](CO)[C@@H](O[C@H]4O[C@H](CO)[C@@H](O[C@H]5O[C@H](CO)[C@@H](O[C@H]6O[C@H](CO)[C@@H](O)[C@H](O)[C@H]6O)[C@H](O)[C@H]5O)[C@H](O)[C@H]4O)[C@H](O)[C@H]3O)[C@H](O)[C@H]2O)cc1

inhibition [1]: inactive | inhibition [2]: inactive
Molecule: NC(=O)[C@H](Cc1ccc(O)cc1)NC(=O)[C@H](Cc1c[nH]c2ccccc12)NC(=O)CCC(=O)Nc1ccc(O[C@H]2O[C@H](CO)[C@@H](O[C@H]3O[C@H](CO)[C@@H](O[C@H]4O[C@H](CO)[C@@H](O[C@H]5O[C@H](CO)[C@@H](O[C@H]6O[C@H](CO)[C@@H](O)[C@H](O)[C@H]6O)[C@H](O)[C@H]5O)[C@H](O)[C@H]4O)[C@H](O)[C@H]3O)[C@H](O)[C@H]2O)cc1

inhibition [1]: inactive | inhibition [2]: inactive
Molecule: NC(=O)[C@H](Cc1c[nH]c2ccccc12)NC(=O)[C@H](Cc1ccc(O)cc1)NC(=O)CCC(=O)Nc1ccc(O[C@H]2O[C@H](CO)[C@@H](O[C@H]3O[C@H](CO)[C@@H](O[C@H]4O[C@H](CO)[C@@H](O[C@H]5O[C@H](CO)[C@@H](O[C@H]6O[C@H](CO)[C@@H](O)[C@H](O)[C@H]6O)[C@H](O)[C@H]5O)[C@H](O)[C@H]4O)[C@H](O)[C@H]3O)[C@H](O)[C@H]2O)cc1

inhibition [1]: inactive | inhibition [2]: inactive
Molecule: O=[N+]([O-])c1ccc(O[C@H]2O[C@H](CO)[C@@H](O[C@H]3O[C@H](CO)[C@@H](O[C@H]4O[C@H](CO)[C@@H](O[C@H]5O[C@H](CO)[C@@H](O[C@H]6O[C@H](CO)[C@@H](O)[C@H](O)[C@H]6O)[C@H](O)[C@H]5O)[C@H](O)[C@H]4O)[C@H](O)[C@H]3O)[C@H](O)[C@H]2O)cc1

Ki [3]: 1400 µM
Molecule: NC(=O)[C@H](Cc1ccc(O)cc1)NC(=O)[C@H](Cc1c[nH]c2ccccc12)NC(=O)CCC(=O)Nc1ccc(O)cc1

Ki [4]: 4.2 µM
Molecule: C[C@H]1O[C@H](O[C@H]2[C@H](O)[C@@H](O)[C@@H](O[C@H]3[C@H](O)[C@@H](O)C(O)O[C@@H]3CO)O[C@@H]2CO)[C@H](O)[C@@H](O)[C@@H]1N[C@H]1C=C(CO)[C@@H](O)[C@H](O)[C@H]1O (stereo not given in full) [ACARBOSE]

inhibition [1]: inactive | inhibition [2]: inactive
Molecule: NC(=O)[C@H](Cc1c[nH]c2ccccc12)NC(=O)[C@H](Cc1ccccc1)NC(=O)CCC(=O)Nc1ccc(O[C@H]2O[C@H](CO)[C@@H](O[C@H]3O[C@H](CO)[C@@H](O[C@H]4O[C@H](CO)[C@@H](O[C@H]5O[C@H](CO)[C@@H](O[C@H]6O[C@H](CO)[C@@H](O)[C@H](O)[C@H]6O)[C@H](O)[C@H]5O)[C@H](O)[C@H]4O)[C@H](O)[C@H]3O)[C@H](O)[C@H]2O)cc1

inhibition [1]: inactive | inhibition [2]: inactive
Molecule: NC(=O)[C@H](Cc1ccc(O)cc1)NC(=O)[C@H](Cc1ccccc1)NC(=O)CCC(=O)Nc1ccc(O[C@H]2O[C@H](CO)[C@@H](O[C@H]3O[C@H](CO)[C@@H](O[C@H]4O[C@H](CO)[C@@H](O[C@H]5O[C@H](CO)[C@@H](O[C@H]6O[C@H](CO)[C@@H](O)[C@H](O)[C@H]6O)[C@H](O)[C@H]5O)[C@H](O)[C@H]4O)[C@H](O)[C@H]3O)[C@H](O)[C@H]2O)cc1

inhibition [1]: inactive | inhibition [2]: inactive
Molecule: NC(=O)[C@H](Cc1ccccc1)NC(=O)[C@H](Cc1ccccc1)NC(=O)CCC(=O)Nc1ccc(O[C@H]2O[C@H](CO)[C@@H](O[C@H]3O[C@H](CO)[C@@H](O[C@H]4O[C@H](CO)[C@@H](O[C@H]5O[C@H](CO)[C@@H](O[C@H]6O[C@H](CO)[C@@H](O)[C@H](O)[C@H]6O)[C@H](O)[C@H]5O)[C@H](O)[C@H]4O)[C@H](O)[C@H]3O)[C@H](O)[C@H]2O)cc1

inhibition [1]: inactive | inhibition [2]: inactive
Molecule: NC(=O)[C@H](Cc1ccccc1)NC(=O)[C@H](Cc1c[nH]c2ccccc12)NC(=O)CCC(=O)Nc1ccc(O[C@H]2O[C@H](CO)[C@@H](O[C@H]3O[C@H](CO)[C@@H](O[C@H]4O[C@H](CO)[C@@H](O[C@H]5O[C@H](CO)[C@@H](O[C@H]6O[C@H](CO)[C@@H](O)[C@H](O)[C@H]6O)[C@H](O)[C@H]5O)[C@H](O)[C@H]4O)[C@H](O)[C@H]3O)[C@H](O)[C@H]2O)cc1

Ki [3]: 110 µM
Molecule: NC(=O)[C@H](Cc1ccc(O)cc1)NC(=O)[C@H](Cc1c[nH]c2ccccc12)NC(=O)CCC(=O)Nc1ccc(O[C@@H]2O[C@H](CO)[C@@H](O)[C@H](O)[C@H]2O)cc1

B1: Alpha-glucosidase (Geobacillus stearothermophilus), P94451 (protein)
chain: T2 sequence (P94451 whole entry)
kcat/Km [5]: 7600 M⁻¹ s⁻¹ | Km [6]: 1900 µM | Vmax [6]: 0.0015 µM/s | kcat [6]: 0.76 s⁻¹ | Km [7]: 1200 µM | Vmax [7]: 0.019 µM/s | kcat [7]: 9.5 s⁻¹ | Km [8]: 13 µM | Vmax [8]: 0.00025 µM/s | kcat [8]: 0.13 s⁻¹ | kcat/Km [9]: 10000 M⁻¹ s⁻¹ | kcat/Km [10]: 400 M⁻¹ s⁻¹
